Measurements pooled from the literature.
Lines come from different studies, so protocols differ.
Target: Activin receptor type-1B (ACVR1B, Homo sapiens, UniProt P36896)
Residues used in one study (P36896 24-505): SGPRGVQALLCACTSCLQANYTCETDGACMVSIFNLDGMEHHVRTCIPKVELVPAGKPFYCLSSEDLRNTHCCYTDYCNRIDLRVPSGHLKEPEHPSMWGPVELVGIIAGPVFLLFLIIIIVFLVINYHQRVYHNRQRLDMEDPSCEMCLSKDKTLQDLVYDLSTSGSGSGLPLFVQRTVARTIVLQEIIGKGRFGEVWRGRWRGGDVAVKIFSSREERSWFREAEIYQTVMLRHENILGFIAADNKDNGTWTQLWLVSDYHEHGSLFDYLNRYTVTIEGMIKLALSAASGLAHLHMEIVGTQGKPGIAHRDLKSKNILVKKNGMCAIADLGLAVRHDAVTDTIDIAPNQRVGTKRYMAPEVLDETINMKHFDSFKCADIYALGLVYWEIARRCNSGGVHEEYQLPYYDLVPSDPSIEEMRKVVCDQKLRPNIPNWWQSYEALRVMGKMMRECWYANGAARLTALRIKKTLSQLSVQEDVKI

| Structure (SMILES) | read-out | action | technique | concentration | measurement | value |
| --- | --- | --- | --- | --- | --- | --- |
| O=C(CSc1nc2nccnc2c(=O)n1CCc1ccccc1)Nc1nccs1 | enzyme activity | inhibitor | – | 10 µM | inhibition | 4% |
| CSc1cccnc1N1CCN(Cc2nc3ccccc3[nH]2)CC1 | cell-free assay | – | competition with immobilised ligand | 1 µM | remaining binding | 100% |
| COc1cc(-c2cc(-c3ccc(N4CCNCC4)cc3)cnc2C)cc(OC)c1OC | enzyme activity | inhibitor | – | 0.1 µM | inhibition | 9% |
| O=C(NC[C@@H]1[C@H]2CN(C(=O)OCc3cc(C(F)(F)F)cc(C(F)(F)F)c3)C[C@@H]12)c1ccc2[nH]nnc2c1 | cell-free assay | – | competition with immobilised ligand | 1 µM | remaining binding | 100% |
| N#CCCc1ccc2c(c1)-c1[nH]c3ccc([N+](=O)[O-])cc3c1CC(=O)N2 | cell-free assay | – | – | 0.5 µM | remaining signal | 110% |
| CN(C)C1CCN(CC#Cc2nn(C3CCCC3)c3nc(NCc4ccccc4)ncc23)C1 (stereo not shown) | enzyme activity | inhibitor | FRET | 1 µM | inhibition | 5% |
| Cc1ccc(NC(=O)c2ccc(C)c(C(F)(F)F)c2)cc1C#Cc1nn(C2CCC(O)CC2)c2ncnc(N)c12 (stereo not shown) | cell-free assay | – | – | 10 µM | remaining signal | 79% |
| CNC(=O)c1cc(Oc2ccc(NC(=O)Nc3ccc(Cl)c(C(F)(F)F)c3)cc2)ccn1 | cell-free assay | inhibitor | – | 10 µM | inhibition | 17% |
| O=C(Nc1cnn(-c2csc(C(=O)NC3COC3)c2)c1)Nc1c(F)cccc1Cl | enzyme activity | inhibitor | – | 5 µM | remaining activity | 82% |
| CO[C@@H](C)c1c(Nc2ccc([C@H](N(C)C(=O)C3CCS(=O)(=O)CC3)C(F)(F)F)cc2)cnc2cc(Cl)nn12 | cell-free assay | – | competition with immobilised ligand | 1 µM | remaining binding | 72% |
| COc1cc2ncnc(Nc3ccc(Oc4ccccc4)c(C)c3C)c2cc1OC | enzyme activity | inhibitor | – | 1 µM | inhibition | -3% |
| Cn1c2c(Cl)c(Cl)ccc2c2cc(N)[nH]c(=O)c21 | thermal stability | – | DSF | 10 µM | ΔTm | 3.9 °C |
| Cc1ccc(Nc2nccc(N(C)c3ccc4c(C)n(C)nc4c3)n2)cc1S(N)(=O)=O | cell-free assay | inhibitor | – | 10 µM | inhibition | 17% |
| O=C(N1CCS(=O)(=O)CC1)N1C[C@H](c2ccc(OC(F)(F)F)cc2)C[C@H](c2nc(C3CC3)no2)C1 | cell-free assay | – | competition with immobilised ligand | 1 µM | remaining binding | 100% |
| Cn1c2c(Cl)c(Cl)ccc2c2cc[nH]c(=O)c21 | thermal stability | – | DSF | 10 µM | ΔTm | 3.1 °C |
| CCN(CC)CCNC(=O)c1c(C)[nH]c(/C=C2\C(=O)Nc3ccc(F)cc32)c1C | cell-free assay | – | – | 0.5 µM | remaining signal | 101% |
| O=C(O)[C@@H]1[C@@H](Cn2nnc3ccccc3c2=O)CC[C@H]1C(=O)c1ccc(OCCC2CCOCC2)cc1 | cell-free assay | – | competition with immobilised ligand | 1 µM | remaining binding | 100% |
| CCN1CCC2(CC1)NC(=O)c1c(c3ccc(Cl)c(Cl)c3n1C)C2C#N (racemic) | thermal stability | – | DSF | 10 µM | ΔTm | 0 °C |
| Cc1ccc(C(=O)Nc2ccc(CN3CCN(C)CC3)c(C(F)(F)F)c2)cc1C#Cc1cnc2cccnn12 | enzyme activity | – | – | 23.5 nM | remaining activity | 100% |
